The term inhibition denotes the share of the control response that was lost under treatment. A low value points to a weak effect. Usually pIC50 stands for −log10 of the IC50, conventionally taken in molar units.

Assay [1] concerns the target T1, Prostaglandin G/H synthase 2 (Ovis aries) (UniProt P79208).
T1 sequence (whole entry): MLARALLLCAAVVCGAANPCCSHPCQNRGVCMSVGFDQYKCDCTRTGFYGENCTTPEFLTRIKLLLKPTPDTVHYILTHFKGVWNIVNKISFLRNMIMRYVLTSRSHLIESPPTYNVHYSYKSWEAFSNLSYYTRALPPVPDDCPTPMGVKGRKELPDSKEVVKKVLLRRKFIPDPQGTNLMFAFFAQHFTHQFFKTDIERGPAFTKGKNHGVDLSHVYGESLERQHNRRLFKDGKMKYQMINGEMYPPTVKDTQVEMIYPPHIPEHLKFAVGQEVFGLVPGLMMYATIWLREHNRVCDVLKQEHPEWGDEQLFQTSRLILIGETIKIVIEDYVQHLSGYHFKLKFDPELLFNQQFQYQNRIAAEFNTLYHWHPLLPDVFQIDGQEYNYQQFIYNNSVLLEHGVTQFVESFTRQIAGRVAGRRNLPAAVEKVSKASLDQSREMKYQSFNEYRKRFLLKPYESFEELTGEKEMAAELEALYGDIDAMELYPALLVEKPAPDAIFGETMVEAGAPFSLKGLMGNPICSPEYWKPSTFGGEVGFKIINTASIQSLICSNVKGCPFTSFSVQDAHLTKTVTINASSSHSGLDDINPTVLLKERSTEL
The assay can be described thus: Inhibition of COX2 in sheep placental vesicle at 8 uM by enzyme immunoassay.

Assay [2] addresses T2, Prostaglandin G/H synthase 1 (Ovis aries) (UniProt P05979).
T2 sequence (whole entry): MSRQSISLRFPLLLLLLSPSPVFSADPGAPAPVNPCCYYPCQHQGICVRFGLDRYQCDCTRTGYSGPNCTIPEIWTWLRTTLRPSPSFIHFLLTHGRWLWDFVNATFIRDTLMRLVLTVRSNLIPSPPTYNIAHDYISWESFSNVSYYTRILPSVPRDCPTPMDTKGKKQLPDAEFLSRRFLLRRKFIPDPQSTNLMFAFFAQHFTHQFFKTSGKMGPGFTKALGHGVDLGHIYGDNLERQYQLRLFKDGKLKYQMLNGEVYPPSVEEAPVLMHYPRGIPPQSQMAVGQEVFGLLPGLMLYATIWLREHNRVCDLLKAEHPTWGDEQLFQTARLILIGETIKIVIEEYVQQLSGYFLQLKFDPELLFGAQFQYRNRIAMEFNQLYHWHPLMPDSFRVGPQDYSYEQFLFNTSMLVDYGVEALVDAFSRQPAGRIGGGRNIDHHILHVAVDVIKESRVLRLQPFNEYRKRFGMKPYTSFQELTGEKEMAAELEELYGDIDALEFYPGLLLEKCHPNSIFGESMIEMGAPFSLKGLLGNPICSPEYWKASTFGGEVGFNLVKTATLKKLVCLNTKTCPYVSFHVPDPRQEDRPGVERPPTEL
The assay can be described thus: Inhibition of COX1 in ram seminal vesicle at 8 uM by enzyme immunoassay. The assay is classed as tissue-based.

Assay [3] has as its target T3, Polyunsaturated fatty acid 5-lipoxygenase (Homo sapiens) (UniProt P09917).
T3 sequence (whole entry): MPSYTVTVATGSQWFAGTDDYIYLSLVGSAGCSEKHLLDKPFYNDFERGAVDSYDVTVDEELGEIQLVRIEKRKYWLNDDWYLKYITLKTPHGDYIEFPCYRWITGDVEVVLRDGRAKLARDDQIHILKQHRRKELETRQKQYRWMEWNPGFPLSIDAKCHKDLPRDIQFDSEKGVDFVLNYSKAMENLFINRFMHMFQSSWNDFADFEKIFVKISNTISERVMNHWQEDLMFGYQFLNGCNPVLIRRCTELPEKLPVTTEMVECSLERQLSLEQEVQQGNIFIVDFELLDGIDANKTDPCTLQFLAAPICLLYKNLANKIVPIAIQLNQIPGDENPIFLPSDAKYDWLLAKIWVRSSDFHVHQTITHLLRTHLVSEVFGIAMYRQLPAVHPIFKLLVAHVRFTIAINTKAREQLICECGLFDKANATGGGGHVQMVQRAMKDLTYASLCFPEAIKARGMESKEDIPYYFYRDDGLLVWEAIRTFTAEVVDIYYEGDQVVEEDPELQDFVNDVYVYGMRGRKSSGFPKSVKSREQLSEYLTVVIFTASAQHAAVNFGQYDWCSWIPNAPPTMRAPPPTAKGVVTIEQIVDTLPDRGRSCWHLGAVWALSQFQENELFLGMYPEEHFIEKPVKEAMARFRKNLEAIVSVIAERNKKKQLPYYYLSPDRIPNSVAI
Nature of the assay: Inhibition of 5LOX-mediated LTB4 formation in stimulated human polymorphonuclear leukocytes at 8 uM. The method, boiled down: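 5-LOX-mediated LTB4 formation was measured in stimulated human polymorphonuclear leukocytes in 96-well format. […] For IC50, at least 3 concentrations were tested in at least 3 independent experiments, each in duplicate, and IC50 was derived from a semilogarithmic dose plot. Results are given as means ± S.D.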

Assay [4] addresses T4, Polyunsaturated fatty acid 5-lipoxygenase (Homo sapiens, UniProt P09917).
T4 sequence (P09917 whole entry): T3 sequence (whole entry)
Nature of the assay: Inhibition of 5LOX-mediated LTB4 formation in stimulated human polymorphonuclear leukocytes. Particulars: for pIC50: read-out: IC50; call rule not given here. In outline:
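5-LOX-mediated LTB4 formation was measured in stimulated human polymorphonuclear leukocytes in 96-well format. For IC50, at least 3 concentrations were tested in at least 3 independent experiments, each in duplicate, and IC50 was derived from a semilogarithmic dose plot. Results are given as means ± S.D.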

Assay [5] addresses T5, Prostaglandin G/H synthase 2 (Ovis aries, UniProt P79208).
T5 sequence (P79208 whole entry): T1 sequence (whole entry)
Nature of the assay: Inhibition of COX2 in sheep placental vesicle by enzyme immunoassay. Particulars: for pIC50: read-out: IC50.

In assay [6] the target is T6, Prostaglandin G/H synthase 1 (Ovis aries, UniProt P05979).
T6 sequence (P05979 whole entry): T2 sequence (whole entry)
Nature of the assay: Inhibition of COX1 in ram seminal vesicle by enzyme immunoassay. Particulars: for pIC50: read-out: IC50. In outline: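 PGE2, the main arachidonic acid metabolite, was quantified by competitive enzyme immunoassay.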

pIC50: −log10 of the molar value. A value given as a limit tells only on which side of the number the result lay.

On to `C=CCc1ccc(OC(C)=O)c(-c2ccc(OC)c(CC=C)c2)c1`, for which the inhibition in assay [1] worked out at 56.3%; in assay [2] it was 18%; in assay [3], 76.3%. The pIC50 is 5.66 in assay [4] and 5.31 in assay [5].
Regarding `C=CCc1ccc(OC)c(-c2ccc(OC)c(CC=C)c2)c1`, the inhibition in assay [1] came out at 47.8%; in assay [2], 45.1%; in assay [3], 27.8%. Also, the negative logarithm of the IC50 (pIC50) in assay [6] was 4.94; in assay [4] it was 4.82; in assay [5] it was 5.11.
Regarding `C=CCc1ccc(O)c(-c2ccc(OC)c(/C=C/C)c2)c1`, the inhibition is 81.5% in assay [1], 80.5% in assay [2] and 99.3% in assay [3]. For the same molecule, the values for the pIC50 in assay [6], in assay [4] and in assay [5] were 6.15, 5.68 and 6.70, respectively.
Regarding `CCCc1ccc(OC)c(-c2ccc(OC)c(CCC)c2)c1`, the inhibition was 49.4% in assay [1], 27.3% in assay [2] and 24.4% in assay [3]. Also, the pIC50 in assay [6] was under 4.70; in assay [5], 5.16.
As for `C=CCc1ccc(O)c(-c2ccc(O)c(/C=C/C)c2)c1`, the inhibition in assay [1] was 75.1%; in assay [2], 84.8%; in assay [3] it was 100%. The pIC50 in assay [6] was 6.22; in assay [4] it was 6.00; in assay [5], 5.57.
Consider `COc1ccc(-c2cc(CC3CO3)ccc2O)cc1CC1CO1` (centres undefined), for which the IC50 result in assay [6], in assay [4] and in assay [5] was “Not Active” in each case.
In the case of `C=CCc1ccc(O)c(-c2ccc(O)c(CC=C)c2)c1` [HONOKIOL], the inhibition was found to be 88.3% in assay [1], 91% in assay [2] and 94% in assay [3]. For the same molecule, the figures for the pIC50 in assay [6], in assay [4] and in assay [5] were 5.74, 5.38 and 5.68, respectively.
With `C=CCc1ccc(O)c(-c2ccc(OC)c(CC=C)c2)c1` [METHYLHONOKIOL], the values for the inhibition in assay [1], in assay [2] and in assay [3] were 95.3%, 90.8% and 96.4%, respectively. Besides, the pIC50 in assay [6] is 7.00; in assay [4], 5.82; in assay [5], 7.22.
With `C=CCc1ccc(OC(C)=O)c(-c2ccc(OC(C)=O)c(CC=C)c2)c1`, the inhibition in assay [1] is 13.8%; in assay [2], 6.8%; in assay [3], 64.9%. Also, the pIC50 in assay [4] is 5.35.
Take `C=CCc1ccc(O)c(-c2ccc(OC)c(/C=C\C)c2)c1`: the results for the inhibition in assay [1], in assay [2] and in assay [3] were 62.7%, 68.6% and 99.9%, respectively. The pIC50 in assay [6] was 5.55; in assay [4], 5.96; in assay [5] it was 6.05.
`CCCc1ccc(O)c(-c2ccc(O)c(CCC)c2)c1`: the inhibition in assay [1] came to 81.6%; in assay [2], 89.6%; in assay [3], 99.9%. In addition, the pIC50 in assay [6] is 6.10; in assay [4], 5.77; in assay [5], 5.68.
Consider `CCCc1ccc(O)c(-c2ccc(OC)c(CCC)c2)c1`, for which the inhibition in assay [1] is 11.6%; in assay [2] it was 56.5%; in assay [3], 97.1%. Further, the results for the pIC50 in assay [6] and in assay [4] were 5.11 and 5.85, respectively.
